{"source": "ChEMBL document CHEMBL4130562", "about": "“Design, Synthesis, and Antibacterial Evaluation of Oxazolidinones with Fused Heterocyclic C-Ring Substructure” (ACS Med Chem Lett, 2017)", "key": {"Enterococcus faecium": {"test_system": "Enterococcus faecium", "assay": "Antibacterial activity against Enterococcus faecium 19434 by microbroth dilution method", "format": "functional"}, "Haemophilus influenzae": {"test_system": "Haemophilus influenzae", "assay": "Antibacterial activity against Haemophilus influenzae ATCC 49247 by microbroth dilution method", "format": "functional"}, "[1]": {"assay": "Metabolic stability in mouse liver microsomes assessed as parent compound remaining level", "format": "ADME, microsome", "summary_of_the_method": "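Compound was incubated with mouse liver microsomes to assess phase I metabolism. Read-out is percent of parent compound remaining.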"}, "[2]": {"test_system": "Staphylococcus epidermidis", "assay": "Antibacterial activity against Staphylococcus epidermidis ATCC 14990 by microbroth dilution method", "format": "functional"}, "Staphylococcus aureus [3]": {"test_system": "Staphylococcus aureus", "assay": "Antibacterial activity against linezolid-resistant Staphylococcus aureus by microbroth dilution method", "format": "functional"}, "[4]": {"assay": "Solubility in pH 1.2 buffer", "format": "physicochemical", "summary_of_the_method": "(§1)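 Aqueous solubility was measured in buffers at pH 1.2 and pH 6.8 and reported in μg/mL.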"}, "CYP2C9": {"target": "CYP2C9 (Homo sapiens, UniProt P11712)", "sequence (P11712 whole entry)": "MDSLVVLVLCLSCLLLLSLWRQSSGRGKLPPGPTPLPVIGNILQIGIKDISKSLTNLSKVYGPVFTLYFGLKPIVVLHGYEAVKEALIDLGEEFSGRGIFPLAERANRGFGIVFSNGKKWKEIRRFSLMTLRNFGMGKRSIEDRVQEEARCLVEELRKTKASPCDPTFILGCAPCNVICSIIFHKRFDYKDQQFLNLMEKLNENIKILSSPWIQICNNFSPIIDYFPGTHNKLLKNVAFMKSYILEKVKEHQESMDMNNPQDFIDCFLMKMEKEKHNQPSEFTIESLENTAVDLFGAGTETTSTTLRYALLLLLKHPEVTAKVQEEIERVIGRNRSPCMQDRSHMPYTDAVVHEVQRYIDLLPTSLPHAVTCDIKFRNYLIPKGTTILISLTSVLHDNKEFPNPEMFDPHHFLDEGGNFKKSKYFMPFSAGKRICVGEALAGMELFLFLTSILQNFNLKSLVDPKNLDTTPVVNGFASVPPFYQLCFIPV", "assay": "Inhibition of CYP2C9 (unknown origin) at 10 uM", "format": "ADME", "summary_of_the_method": "(§2)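 Each test compound was tested at a single concentration of 10 μM against CYP1A2, 2C8, 2C9, 2C19, 2D6 and 3A4. Results are reported as percent inhibition.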"}, "Enterococcus faecalis": {"test_system": "Enterococcus faecalis", "assay": "Antibacterial activity against Enterococcus faecalis ATCC 29212 by microbroth dilution method", "format": "functional"}, "Streptococcus pyogenes": {"test_system": "Streptococcus pyogenes", "assay": "Antibacterial activity against Streptococcus pyogenes ATCC 19615 by microbroth dilution method", "format": "functional"}, "CYP2D6": {"target": "CYP2D6 (Homo sapiens, UniProt P10635)", "sequence (P10635 whole entry)": "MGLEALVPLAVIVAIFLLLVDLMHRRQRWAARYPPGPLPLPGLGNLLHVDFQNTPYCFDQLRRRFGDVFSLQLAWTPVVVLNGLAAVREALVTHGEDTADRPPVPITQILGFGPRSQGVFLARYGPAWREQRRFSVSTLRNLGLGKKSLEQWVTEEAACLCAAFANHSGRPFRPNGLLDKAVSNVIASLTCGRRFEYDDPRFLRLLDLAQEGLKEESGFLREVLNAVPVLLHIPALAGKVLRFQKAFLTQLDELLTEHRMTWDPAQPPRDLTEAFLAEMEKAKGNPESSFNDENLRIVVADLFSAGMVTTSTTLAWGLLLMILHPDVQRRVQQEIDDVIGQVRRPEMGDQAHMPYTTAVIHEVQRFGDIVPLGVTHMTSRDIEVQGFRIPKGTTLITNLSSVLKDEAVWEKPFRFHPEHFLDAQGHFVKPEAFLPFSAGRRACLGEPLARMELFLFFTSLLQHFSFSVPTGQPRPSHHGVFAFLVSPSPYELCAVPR", "assay": "Inhibition of CYP2D6 (unknown origin) at 10 uM", "format": "ADME", "summary_of_the_method": "as §2"}, "[5]": {"assay": "Lipophilicity, log D of the compound at pH 7.4", "format": "physicochemical", "conditions": "buffer"}, "CYP3A4": {"target": "CYP3A4 (Homo sapiens, UniProt P08684)", "sequence (P08684 whole entry)": "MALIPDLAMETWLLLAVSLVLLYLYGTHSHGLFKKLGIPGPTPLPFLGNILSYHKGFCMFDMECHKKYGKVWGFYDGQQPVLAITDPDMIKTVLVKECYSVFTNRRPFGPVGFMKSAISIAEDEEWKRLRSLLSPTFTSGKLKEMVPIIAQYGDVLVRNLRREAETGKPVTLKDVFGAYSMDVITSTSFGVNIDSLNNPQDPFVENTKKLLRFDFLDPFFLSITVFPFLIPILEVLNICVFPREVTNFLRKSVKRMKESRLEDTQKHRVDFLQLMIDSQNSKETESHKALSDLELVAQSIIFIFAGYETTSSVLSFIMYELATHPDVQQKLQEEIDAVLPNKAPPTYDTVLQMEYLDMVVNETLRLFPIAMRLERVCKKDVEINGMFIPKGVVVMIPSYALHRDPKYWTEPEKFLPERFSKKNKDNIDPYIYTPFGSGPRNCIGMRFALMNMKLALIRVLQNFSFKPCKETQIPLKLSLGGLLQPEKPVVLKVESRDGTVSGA", "assay": "Inhibition of CYP3A4 (unknown origin) at 10 uM", "format": "ADME", "summary_of_the_method": "as §2"}, "Staphylococcus aureus [6]": {"test_system": "Staphylococcus aureus", "assay": "Antibacterial activity against methicillin-resistant Staphylococcus aureus 1201984 by microbroth dilution method", "format": "functional"}, "[7]": {"assay": "Solubility in pH 6.8 buffer", "format": "physicochemical", "summary_of_the_method": "as §1"}, "Staphylococcus aureus [8]": {"test_system": "Staphylococcus aureus", "assay": "Antibacterial activity against Staphylococcus aureus ATCC 6538P by microbroth dilution method", "format": "functional"}, "Staphylococcus aureus [9]": {"test_system": "Staphylococcus aureus", "assay": "Antibacterial activity against Staphylococcus aureus ATCC 29213 by microbroth dilution method", "format": "functional"}, "CYP2C19": {"target": "CYP2C19 (Homo sapiens, UniProt P33261)", "sequence (P33261 whole entry)": "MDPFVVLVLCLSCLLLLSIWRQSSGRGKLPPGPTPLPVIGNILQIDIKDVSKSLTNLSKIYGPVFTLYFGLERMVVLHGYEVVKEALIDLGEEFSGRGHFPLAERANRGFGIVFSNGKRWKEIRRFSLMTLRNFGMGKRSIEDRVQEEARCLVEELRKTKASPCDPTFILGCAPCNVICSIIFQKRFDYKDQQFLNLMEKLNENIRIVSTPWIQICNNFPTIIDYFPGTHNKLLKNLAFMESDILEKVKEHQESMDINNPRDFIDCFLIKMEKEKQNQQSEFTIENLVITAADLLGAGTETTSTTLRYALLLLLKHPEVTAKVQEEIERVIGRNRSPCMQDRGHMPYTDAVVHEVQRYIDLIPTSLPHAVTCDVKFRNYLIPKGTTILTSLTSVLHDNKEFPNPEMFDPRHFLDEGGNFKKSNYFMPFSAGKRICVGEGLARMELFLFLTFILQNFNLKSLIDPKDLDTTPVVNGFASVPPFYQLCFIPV", "assay": "Inhibition of CYP2C19 (unknown origin) at 10 uM", "format": "ADME", "summary_of_the_method": "as §2"}, "CYP2C8": {"target": "T1, CYP2C8 (Homo sapiens, UniProt P10632)", "T1 sequence (P10632 whole entry)": "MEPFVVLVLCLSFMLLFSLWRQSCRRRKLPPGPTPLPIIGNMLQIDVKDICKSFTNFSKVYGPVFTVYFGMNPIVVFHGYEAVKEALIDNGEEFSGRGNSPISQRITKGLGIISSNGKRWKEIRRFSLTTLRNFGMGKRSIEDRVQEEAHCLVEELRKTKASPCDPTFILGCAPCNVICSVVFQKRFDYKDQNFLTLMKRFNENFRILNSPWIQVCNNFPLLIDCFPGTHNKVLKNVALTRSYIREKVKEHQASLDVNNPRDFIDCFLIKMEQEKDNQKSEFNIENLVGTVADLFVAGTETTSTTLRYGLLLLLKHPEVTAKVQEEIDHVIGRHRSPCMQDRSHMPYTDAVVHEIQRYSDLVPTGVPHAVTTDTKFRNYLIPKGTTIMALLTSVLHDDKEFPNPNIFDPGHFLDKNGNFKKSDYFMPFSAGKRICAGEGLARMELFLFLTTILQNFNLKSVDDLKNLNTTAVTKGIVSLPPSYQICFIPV", "assay": "Inhibition of CYP2C8 (unknown origin) at 10 uM", "format": "ADME", "summary_of_the_method": "as §2"}, "Streptococcus pneumoniae": {"test_system": "Streptococcus pneumoniae", "assay": "Antibacterial activity against Streptococcus pneumoniae 55143 by microbroth dilution method", "format": "functional"}, "Staphylococcus aureus [10]": {"test_system": "Staphylococcus aureus", "assay": "Antibacterial activity against Staphylococcus aureus ATCC 33591 by microbroth dilution method", "format": "functional"}, "CYP1A2": {"target": "T2, CYP1A2 (Homo sapiens, UniProt P05177)", "T2 sequence (P05177 whole entry)": "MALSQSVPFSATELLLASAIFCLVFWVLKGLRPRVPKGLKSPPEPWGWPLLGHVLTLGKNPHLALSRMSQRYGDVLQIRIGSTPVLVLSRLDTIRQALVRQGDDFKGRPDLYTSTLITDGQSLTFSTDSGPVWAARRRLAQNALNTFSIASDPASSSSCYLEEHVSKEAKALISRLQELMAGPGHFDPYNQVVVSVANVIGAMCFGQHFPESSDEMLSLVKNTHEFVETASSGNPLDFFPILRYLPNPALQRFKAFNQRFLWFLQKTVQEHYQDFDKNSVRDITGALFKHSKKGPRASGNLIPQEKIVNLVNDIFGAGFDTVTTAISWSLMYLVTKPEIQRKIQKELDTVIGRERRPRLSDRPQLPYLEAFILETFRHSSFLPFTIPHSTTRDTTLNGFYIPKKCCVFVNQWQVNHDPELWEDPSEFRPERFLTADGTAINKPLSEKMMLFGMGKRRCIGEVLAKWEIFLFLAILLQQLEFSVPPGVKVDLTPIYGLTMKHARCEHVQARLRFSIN", "assay": "Inhibition of CYP1A2 (unknown origin) at 10 uM", "format": "ADME", "summary_of_the_method": "as §2"}}}
{"smiles": "O=C1COc2ccc(-c3ccc(N4C[C@H](CO)OC4=O)cc3F)cc2N1", "values": [{"measurement": "MIC", "setting": "Enterococcus faecium", "result": "< 0.06", "unit": "µg/mL"}, {"measurement": "MIC", "setting": "Haemophilus influenzae", "result": 0.5, "unit": "µg/mL"}, {"measurement": "Stability", "setting": "[1]", "result": 113, "unit": "%"}, {"measurement": "MIC", "setting": "[2]", "result": "< 0.06", "unit": "µg/mL"}, {"measurement": "MIC", "setting": "Staphylococcus aureus [3]", "result": 1, "unit": "µg/mL"}, {"measurement": "solubility", "setting": "[4]", "result": 4.4, "unit": "µg/mL"}, {"measurement": "inhibition at 10 µM", "setting": "CYP2C9", "result": 12, "unit": "%"}, {"measurement": "MIC", "setting": "Enterococcus faecalis", "result": "< 0.06", "unit": "µg/mL"}, {"measurement": "MIC", "setting": "Streptococcus pyogenes", "result": "< 0.06", "unit": "µg/mL"}, {"measurement": "inhibition at 10 µM", "setting": "CYP2D6", "result": 4, "unit": "%"}, {"measurement": "logD", "setting": "[5]", "result": 1.9}, {"measurement": "inhibition at 10 µM", "setting": "CYP3A4", "result": 0, "unit": "%"}, {"measurement": "MIC", "setting": "Staphylococcus aureus [6]", "result": 0.5, "unit": "µg/mL"}, {"measurement": "solubility", "setting": "[7]", "result": 5.2, "unit": "µg/mL"}, {"measurement": "MIC", "setting": "Staphylococcus aureus [8]", "result": "< 0.06", "unit": "µg/mL"}, {"measurement": "MIC", "setting": "Staphylococcus aureus [9]", "result": 0.125, "unit": "µg/mL"}, {"measurement": "inhibition at 10 µM", "setting": "CYP2C19", "result": 29, "unit": "%"}, {"measurement": "inhibition at 10 µM", "setting": "CYP2C8", "result": 0, "unit": "%"}, {"measurement": "MIC", "setting": "Streptococcus pneumoniae", "result": "< 0.06", "unit": "µg/mL"}, {"measurement": "MIC", "setting": "Staphylococcus aureus [10]", "result": 0.5, "unit": "µg/mL"}, {"measurement": "inhibition at 10 µM", "setting": "CYP1A2", "result": 4, "unit": "%"}]}
{"smiles": "CC(=O)NC[C@H]1CN(c2ccc(-c3ccc4c(c3)NC(=O)CO4)c(F)c2)C(=O)O1", "values": [{"measurement": "MIC", "setting": "Enterococcus faecium", "result": 0.03, "unit": "µg/mL"}, {"measurement": "MIC", "setting": "Haemophilus influenzae", "result": 0.25, "unit": "µg/mL"}, {"measurement": "Stability", "setting": "[1]", "result": 84, "unit": "%"}, {"measurement": "MIC", "setting": "[2]", "result": 0.06, "unit": "µg/mL"}, {"measurement": "MIC", "setting": "Staphylococcus aureus [3]", "result": 1, "unit": "µg/mL"}, {"measurement": "solubility", "setting": "[4]", "result": 22, "unit": "µg/mL"}, {"measurement": "inhibition at 10 µM", "setting": "CYP2C9", "result": 13, "unit": "%"}, {"measurement": "MIC", "setting": "Enterococcus faecalis", "result": 0.03, "unit": "µg/mL"}, {"measurement": "MIC", "setting": "Streptococcus pyogenes", "result": 0.06, "unit": "µg/mL"}, {"measurement": "inhibition at 10 µM", "setting": "CYP2D6", "result": 10, "unit": "%"}, {"measurement": "logD", "setting": "[5]", "result": 1.9}, {"measurement": "inhibition at 10 µM", "setting": "CYP3A4", "result": 0, "unit": "%"}, {"measurement": "MIC", "setting": "Staphylococcus aureus [6]", "result": 0.5, "unit": "µg/mL"}, {"measurement": "solubility", "setting": "[7]", "result": 15, "unit": "µg/mL"}, {"measurement": "MIC", "setting": "Staphylococcus aureus [8]", "result": 0.125, "unit": "µg/mL"}, {"measurement": "MIC", "setting": "Staphylococcus aureus [9]", "result": 0.125, "unit": "µg/mL"}, {"measurement": "inhibition at 10 µM", "setting": "CYP2C19", "result": 20, "unit": "%"}, {"measurement": "inhibition at 10 µM", "setting": "CYP2C8", "result": 12, "unit": "%"}, {"measurement": "MIC", "setting": "Streptococcus pneumoniae", "result": 0.06, "unit": "µg/mL"}, {"measurement": "MIC", "setting": "Staphylococcus aureus [10]", "result": 0.5, "unit": "µg/mL"}, {"measurement": "inhibition at 10 µM", "setting": "CYP1A2", "result": 6, "unit": "%"}]}
